Assay outcomes: PubChem, Johns Hopkins Ion Channel Center
Only some compounds are listed: those with a hit (about 2.3% of all), similar ones and a draw of the others.
TRPC6 act = activates the mouse TRPC6 cation channel; hit rate 0.13% among 310,000; HEK293-TRPC6 membrane potential dye fluorescence; stronger effect = higher value; B-score at 10 µM; Q61143;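 active = B-score of the integrated fluorescence ratio above library mean plus 3 SD, and starting fluorescence ratio within library mean plus 5 SD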;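 also: higher score means more depolarization so channel activation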
TRPC4 agonist = activators of mouse TRPC4 channel; hit rate 0.49% among 310,000; HEK293 TRPC4beta/mu-opioid, Fluo4 calcium fluorescence; stronger effect = higher value; B-score at 10 µM; Q9QUQ5;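 active = B-score above 5 SD of library B-scores, and initial fluorescence ratio not above library mean plus 5 SD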;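 also: positive B-score marks a calcium rise read as TRPC4 activation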
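Incubation: 45 min room-temperature Fluo4 loading, 110 s read / System: HEK293 cells stably co-expressing mouse TRPC4beta and mu-opioid receptor / Signal: Fluo4 fluorescence, kinetic / Control set: buffer (low) and maximal DAMGO (high) / Measure: integrated baseline-normalised fluorescence ratio, converted to per-well B score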
TRPC4 PAM = allosterically enhances the mouse TRPC4 cation channel | Q9QUQ5 | HEK293 TRPC4beta/mu-opioid, DAMGO EC20, Fluo-4 Ca2+ flux; stronger effect = higher value | B-score at 10 µM | hit rate 0.42% among 310,000 | AID 2227;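 active = B-score of calcium response area above 5 SD of library B-scores, with initial fluorescence ratio within 5 SD of library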;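 also: B-score of integrated fluorescence ratio over time as area under calcium response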
TRPC4 inh = TRPC4 (mouse) channel inhibition | HEK293 TRPC4beta/mu-opioid, DAMGO-evoked Fluo4 calcium flux; stronger effect = lower value | Q9QUQ5 | hit rate 0.39% among 300,000 | B-score at 10 µM;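 active = B-score over 3 SD under the library average, no early fluorescence shift, positive overall ratio signal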
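Assay system: TRPC4beta/mu-opioid receptor HEK293 cell line; compound dosing: single concentration per test compound; detection: Fluo4 Ca2+ flux fluorescence; evaluation: per-well B score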
TRPC6 inhibitor = mouse TRPC6 channel inhibition. HEK293-TRPC6, membrane potential dye, ACh-evoked depolarization; stronger effect = lower value. B-score at 10 µM. hit rate 1.1% among 310,000;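 active = B-score under library mean minus 3 SD, initial fluorescence not abnormally high, positive integrated signal ratio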;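 also: B-score derived from integrated fluorescence ratio over the kinetic read; more negative B-score means stronger inhibition of depolarization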
* marks the source's active call; other numbers are inactive results; i = inactive.

SMILES | TRPC6 act | TRPC4 agonist | TRPC4 PAM | TRPC4 inh | TRPC6 inhibitor
CCCc1ccc(OCc2ccc(C(=O)N3CCSCC3)o2)cc1 | i | i | 20* | i | i
COc1ccc(S(=O)(=O)NCC(=O)N(CC2CCCO2)C(C(=O)NC2CCCC2)C(C)C)cc1 (stereo unspecified) | i | i | i | i | i
Cc1cc(C)c(NC(=O)CSc2nnc(CNC(=O)c3ccco3)o2)c(C)c1 | i | i | i | i | i
Cc1c(Cl)cccc1NC(=S)N1CCCN(Cc2ccc(F)cc2)C1 | i | 44* | i | i | i
Cc1ccc(-n2c(SCC(=O)O)nc3sc4c(c3c2=O)C(C)CCC4)cc1 (stereo unspecified) | i | i | 11* | i | i
Cc1ccccc1OCC(=O)NNC(=S)NC(=O)c1ccco1 | i | 88* | i | i | i
COCCNC(=O)C1CCCN(S(=O)(=O)c2ccc3c(c2)CC(C)N3C(=O)C2CC2)C1 (stereo unspecified) | i | i | i | i | i
C/C(=N/NC(=O)c1cc2ccccc2cc1O)C1C(=O)c2ccccc2C1=O | i | i | i | i | i
CCOC(=O)c1cnc2c(cnn2C)c1NCCCN(C)C | i | i | i | i | i
CSc1sc(-c2n[nH]c(=S)n2C)c2c1C=CCC2 | i | i | i | i | i
CCCc1cc(C(=O)Cc2ccc(C(=O)OCC)o2)c(O)cc1O | i | i | i | i | -5.5*
CCCCn1c(NCCO)nc2ccccc21 | i | i | i | -6* | i
COc1ccc(OC2CCN(S(=O)(=O)c3cccc(F)c3)CC2)cc1 | i | i | 11* | i | i
CC1=C(C#N)c2nc(N)c(C#N)c(C)c2/C1=C\c1ccc(C)cc1 | i | i | i | i | -6.4*
CC1(c2ccc(Cl)cc2Cl)OCC(Cn2ccnc2)O1 (stereo unspecified) | i | 105* | i | i | i
Cc1csc2c(N3CCN(C(=O)NC(C)(C)C)CC3)ncnc12 | i | 84* | i | i | i
O=C(/C=C/c1ccc(F)cc1)NC(=S)N1CCN(Cc2ccccc2)CC1 | i | i | i | i | i
CC(C)Cn1c(N)c(C(=O)COC(=O)Cc2cccc(C(F)(F)F)c2)c(=O)n(C)c1=O | i | i | i | i | i
Cc1ccc(N2CC(C(=O)OCC(=O)NNC(=O)c3ccccc3)CC2=O)cc1 (stereo unspecified) | i | i | i | i | i
CC1CCC(C(=O)NC(C(=O)NCCCN2CCOCC2)C(C)C)CC1 (stereo unspecified) | i | i | i | i | i
CCCn1cc(C(=O)OCC)c(=O)c2cc(F)c(F)cc21 | i | i | i | i | i
Cc1cccc(OCC(=O)N(C)CCc2ccccn2)c1 | i | 54* | i | i | i
Oc1c(Br)cc(Br)cc1C=Nc1ccc2[nH]ncc2c1 | i | i | i | -7* | i
N=c1ccn(Cc2ccc(Cl)c(Cl)c2)cc1 | i | 61* | i | i | i
Cc1cc(C)nc(/N=C(\N)Nc2ccc(OCCC(C)C)cc2)n1 | i | 51* | i | i | i
SMILES | TRPC6 act | TRPC4 agonist | TRPC4 PAM | TRPC4 inh | TRPC6 inhibitor
CN(C)c1ccc(C(=S)N2CCN(c3ccc([N+](=O)[O-])cc3)CC2)cc1 | i | i | 19* | i | i
CCN1CCN(C(=O)C2c3cc(OC)c(OC)cc3C(=O)N(C)C2c2ccc(SC)cc2)CC1 (stereo unspecified) | i | 67* | i | i | i
C/C(=N\N1CCN(C)CC1)c1ccc(Cl)c(Cl)c1 | i | i | 15* | i | i
O=c1[nH]c(COc2ccc(Cl)cc2Br)nc2ccccc12 | i | i | i | i | i
CCN(CC)C(=O)Cn1cc(S(=O)(=O)CC(=O)Nc2ccccc2C)c2ccccc21 | i | i | i | i | i
CCCn1cnc2cc(NCc3ccc(Br)cc3)ccc21 | i | i | i | i | i
Cc1ccc(S(=O)(=O)Nc2cc(C)cn(Cc3ccc(F)cc3)c2=O)cc1 | i | i | i | i | i
CSc1ncccc1C(=O)NCCc1ccccc1F | i | i | i | i | i
CC(=O)Nc1ccc(NC(=O)C2CCCCN2S(=O)(=O)c2ccc(C(C)(C)C)cc2)cc1 (stereo unspecified) | i | i | i | i | i
